Measured values as given in ChEMBL document CHEMBL3745707 (Bioorg Med Chem, 2016).
Activity calls are given as the source filed them. No cut-off for these calls is given here.

Experiments:
[1] = cells; assay type: functional; details: Homo sapiens, SK-OV-3, 72 h
[2] = system: SK-MEL-28; assay: cells; assay type: functional; details: Homo sapiens, SK-MEL-28, 72 h
[3] = cells; assay type: functional; details: Homo sapiens, MIA PaCa-2, 72 h
[4] = system: A549; assay: cells; assay type: functional; details: Homo sapiens, A549, 72 h
[5] = cells; assay type: functional; details: Homo sapiens, Granta-519, 72 h
[6] = target: T1, Tubulin (Bos taurus) (UniProt Q6B856+Q862L2+Q862F3); assay: Inhibition of bovine MAP rich tubulin polymerization at 10 uM measured every 2 mins for 30 mins by UV-visible spectrophotometric analysis; assay type: protein assay
In short: (§1)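 MAP-rich bovine tubulin at 1.5 mg/mL in 80 mM PIPES pH 6.9, 1 mM GTP, 0.5 mM EGTA, 2 mM MgCl₂. Briefly preincubated with agent or DMSO, then polymerized at 37 °C in a spectrophotometer. Absorbance recorded every 2 min for 30 min; n = 3.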

[7] = system: HeLa; assay: cells; assay type: functional; details: Homo sapiens, 72 h
[8] = system: MCF7; assay: cells; assay type: functional; details: Homo sapiens, MCF7, 72 h
[9] = system: Raji; assay: cells; assay type: functional; details: Homo sapiens, 72 h
[10] = system: U2OS; assay: cells; assay type: functional; details: Homo sapiens, 72 h
[11] = cells; assay type: functional, U-87MG ATCC; details: Homo sapiens, U-87 MG, 72 h
[12] = cells; assay type: functional; details: Homo sapiens, BT-474, 72 h
[13] = target: T2, Serine/threonine-protein kinase PLK2 (Homo sapiens, UniProt Q9NYY3); assay: Inhibition of human recombinant PLK2 using recombinant dephosphorylated bovine alpha- casein as substrate after 30 mins by scintillation counting analysis in presence of gamma-32P-ATP
Target sequence in this assay (Q9NYY3 whole entry): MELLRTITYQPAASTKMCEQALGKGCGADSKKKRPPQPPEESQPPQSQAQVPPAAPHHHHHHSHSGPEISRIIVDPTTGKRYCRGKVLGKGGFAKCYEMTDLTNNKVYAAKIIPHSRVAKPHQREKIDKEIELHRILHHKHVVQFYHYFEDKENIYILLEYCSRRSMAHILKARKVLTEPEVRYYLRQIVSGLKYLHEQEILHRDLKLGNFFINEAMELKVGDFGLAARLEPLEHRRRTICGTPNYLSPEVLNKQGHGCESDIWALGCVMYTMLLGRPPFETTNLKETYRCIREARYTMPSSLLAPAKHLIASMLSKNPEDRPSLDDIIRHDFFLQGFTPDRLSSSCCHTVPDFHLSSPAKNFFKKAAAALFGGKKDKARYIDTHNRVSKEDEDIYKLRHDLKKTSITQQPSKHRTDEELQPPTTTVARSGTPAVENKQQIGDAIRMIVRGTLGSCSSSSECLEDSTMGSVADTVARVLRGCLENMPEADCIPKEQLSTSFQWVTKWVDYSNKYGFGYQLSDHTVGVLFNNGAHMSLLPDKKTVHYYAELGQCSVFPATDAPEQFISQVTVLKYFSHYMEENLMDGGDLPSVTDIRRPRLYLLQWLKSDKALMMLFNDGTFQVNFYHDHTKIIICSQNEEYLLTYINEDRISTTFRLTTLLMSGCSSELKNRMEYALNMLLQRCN

[14] = cells; assay type: functional, cell-based; details: Homo sapiens, DU-145, 72 h
[15] = system: NCI-H1975; assay: cells; assay type: functional; details: Homo sapiens, NCI-H1975, 72 h
[16] = system: K562; assay: cells; assay type: functional, cell-based; details: Homo sapiens, K562, 72 h
[17] = cells; assay type: functional; details: Homo sapiens, COLO 205, 72 h
[18] = target: T1, Tubulin (Bos taurus); assay: Inhibition of bovine MAP rich tubulin polymerization at 1 uM measured every 2 mins for 30 mins by UV-visible spectrophotometric analysis; assay type: protein assay
In short: as §1

[19] = system: U2OS; assay: Induction of apoptosis in human U2OS cells assessed as increase in caspase 3/7 activity after 24 hrs by caspase Glo assay; assay type: functional, cell-based
In short: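 U2OS cells (DMEM, 10% FBS, 37 °C, 5% CO₂) plated at 1–3 × 10⁴ cells/well, left overnight, then exposed 24 h to increasing concentrations, with DMSO control. Caspase 3/7 activity read by Caspase-Glo luminescence; viability measured in parallel with Cell Titer Blue fluorescence.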

[20] = target: T2, Serine/threonine-protein kinase PLK2
Target sequence in this assay (Q9NYY3 whole entry, looked up): as the sequence (Q9NYY3 whole entry) above

[21] = target: Serine/threonine-protein kinase Nek1 (Homo sapiens, UniProt Q96PY6); assay: Inhibition of human NEK1 using MBP as substrate
[22] = target: Glycogen synthase kinase-3 alpha (Homo sapiens, UniProt P49840); assay: Inhibition of human GSK3alpha using [YRRAAVPPSPSLSRHSSPHQ(pS)EDEEE] as substrate
[23] = target: Serine/threonine-protein kinase Nek9 (Homo sapiens, UniProt Q8TD19); assay: Inhibition of human NEK9 using MBP as substrate
[24] = target: TRAF2 and NCK-interacting protein kinase (Homo sapiens, UniProt Q9UKE5); assay: Inhibition of human TNIK using [RLGRDKYKTLRQIRQ] as substrate
[25] = target: Fibroblast growth factor receptor 1 (Homo sapiens, UniProt P11362); assay: Inhibition of human FGFR1 using [KKKSPGEYVNIEFG] as substrate
[26] = target: Ephrin type-A receptor 6 (Homo sapiens, UniProt Q9UF33); assay: Inhibition of human EPHA6 using poly[Glu:Tyr] (4:1) as substrate
[27] = target: High affinity nerve growth factor receptor (Homo sapiens, UniProt P04629); assay: Inhibition of human TRKA using poly[Glu:Tyr] (4:1) as substrate
[28] = target: Testis-specific serine/threonine-protein kinase 3 (Homo sapiens, UniProt Q96PN8); assay: Inhibition of human TSSK3 using [KKKVSRSGLYRSPSMPENLNRPR] as substrate
[29] = target: T2, Serine/threonine-protein kinase PLK2; assay: Inhibition of human PLK2 using casein as substrate
Target sequence in this assay (Q9NYY3 whole entry): as the sequence (Q9NYY3 whole entry) above

[30] = target: Serine/threonine-protein kinase PLK1 (Homo sapiens) (UniProt P53350)
[31] = target: Serine/threonine-protein kinase Nek2 (Homo sapiens, UniProt P51955); assay: Inhibition of human NEK2 using MBP as substrate
[32] = target: Fibroblast growth factor receptor 3 (Homo sapiens, UniProt P22607); assay: Inhibition of human FGFR3 using poly[Glu:Tyr] (4:1) as substrate
[33] = target: Ribosomal protein S6 kinase alpha-1 (Homo sapiens, UniProt Q15418); assay: Inhibition of human RSK1 using [KKLNRTLSVA] as substrate
[34] = target: Mitogen-activated protein kinase 14 (Homo sapiens, UniProt Q16539); assay: Inhibition of human P38alpha using MBP as substrate
[35] = target: Receptor-type tyrosine-protein kinase FLT3 (Homo sapiens, UniProt P36888); assay: Inhibition of human FLT3 using [EAIYAAPFAKKK] as substrate
[36] = system: Mus musculus; assay: Toxicity in NCR nu/nu mouse xenografted with human MDA-MB-231 cells assessed as change in body weight at 75 mg/kg, ip administered alternative day; assay type: organism-based; details: in vivo
[37] = target: Serine/threonine-protein kinase Nek5 (Homo sapiens, UniProt Q6P3R8); assay: Inhibition of human NEK5 using MBP as substrate
[38] = target: Cyclin-Y/Cyclin-dependent kinase 16 (Homo sapiens, UniProt Q00536); assay: Inhibition of human CDK16/cyclin Y using RP protein as substrate; assay type: protein-complex assay

Fibroblast growth factor receptor 1, sequence (P11362 whole entry): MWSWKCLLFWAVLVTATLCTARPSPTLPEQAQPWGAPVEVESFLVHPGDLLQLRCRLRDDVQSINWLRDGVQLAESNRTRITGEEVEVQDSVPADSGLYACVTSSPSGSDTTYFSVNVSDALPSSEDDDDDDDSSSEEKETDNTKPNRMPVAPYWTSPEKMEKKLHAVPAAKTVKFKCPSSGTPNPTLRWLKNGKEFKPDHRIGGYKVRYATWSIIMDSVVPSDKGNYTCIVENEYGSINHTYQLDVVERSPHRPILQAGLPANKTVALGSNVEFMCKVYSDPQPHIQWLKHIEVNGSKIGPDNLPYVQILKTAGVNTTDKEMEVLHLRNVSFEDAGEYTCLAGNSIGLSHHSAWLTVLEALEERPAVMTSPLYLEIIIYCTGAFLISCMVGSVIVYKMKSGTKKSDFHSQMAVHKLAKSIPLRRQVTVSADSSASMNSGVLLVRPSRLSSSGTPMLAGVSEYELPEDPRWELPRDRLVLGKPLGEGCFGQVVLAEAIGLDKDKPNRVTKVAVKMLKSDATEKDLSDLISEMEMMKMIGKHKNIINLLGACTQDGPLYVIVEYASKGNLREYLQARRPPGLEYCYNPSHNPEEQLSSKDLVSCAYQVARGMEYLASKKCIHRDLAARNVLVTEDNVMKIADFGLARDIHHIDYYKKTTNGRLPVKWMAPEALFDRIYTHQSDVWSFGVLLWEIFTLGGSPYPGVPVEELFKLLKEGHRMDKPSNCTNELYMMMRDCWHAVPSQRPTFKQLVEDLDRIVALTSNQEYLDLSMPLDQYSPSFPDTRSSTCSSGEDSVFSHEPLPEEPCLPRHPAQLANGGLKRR
Serine/threonine-protein kinase Nek5, sequence (Q6P3R8 whole entry): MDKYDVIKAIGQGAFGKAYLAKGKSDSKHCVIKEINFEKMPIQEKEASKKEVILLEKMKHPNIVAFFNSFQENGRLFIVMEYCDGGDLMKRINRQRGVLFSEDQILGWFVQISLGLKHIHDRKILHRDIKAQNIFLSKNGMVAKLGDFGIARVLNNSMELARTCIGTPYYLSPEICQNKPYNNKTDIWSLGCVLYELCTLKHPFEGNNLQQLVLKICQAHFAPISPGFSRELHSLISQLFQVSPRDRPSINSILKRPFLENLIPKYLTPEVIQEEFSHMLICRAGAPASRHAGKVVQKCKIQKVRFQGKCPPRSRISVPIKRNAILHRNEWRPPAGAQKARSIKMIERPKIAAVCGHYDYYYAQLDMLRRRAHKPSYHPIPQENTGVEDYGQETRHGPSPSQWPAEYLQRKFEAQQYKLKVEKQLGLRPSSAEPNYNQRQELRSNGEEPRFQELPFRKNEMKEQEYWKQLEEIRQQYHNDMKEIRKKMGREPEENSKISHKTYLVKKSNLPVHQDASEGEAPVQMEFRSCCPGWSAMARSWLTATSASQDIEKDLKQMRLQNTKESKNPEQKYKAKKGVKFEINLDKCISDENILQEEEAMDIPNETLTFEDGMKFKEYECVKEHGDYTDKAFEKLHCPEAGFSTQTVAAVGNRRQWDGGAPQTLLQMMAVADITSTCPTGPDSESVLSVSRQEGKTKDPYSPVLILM
Receptor-type tyrosine-protein kinase FLT3, sequence (P36888 whole entry): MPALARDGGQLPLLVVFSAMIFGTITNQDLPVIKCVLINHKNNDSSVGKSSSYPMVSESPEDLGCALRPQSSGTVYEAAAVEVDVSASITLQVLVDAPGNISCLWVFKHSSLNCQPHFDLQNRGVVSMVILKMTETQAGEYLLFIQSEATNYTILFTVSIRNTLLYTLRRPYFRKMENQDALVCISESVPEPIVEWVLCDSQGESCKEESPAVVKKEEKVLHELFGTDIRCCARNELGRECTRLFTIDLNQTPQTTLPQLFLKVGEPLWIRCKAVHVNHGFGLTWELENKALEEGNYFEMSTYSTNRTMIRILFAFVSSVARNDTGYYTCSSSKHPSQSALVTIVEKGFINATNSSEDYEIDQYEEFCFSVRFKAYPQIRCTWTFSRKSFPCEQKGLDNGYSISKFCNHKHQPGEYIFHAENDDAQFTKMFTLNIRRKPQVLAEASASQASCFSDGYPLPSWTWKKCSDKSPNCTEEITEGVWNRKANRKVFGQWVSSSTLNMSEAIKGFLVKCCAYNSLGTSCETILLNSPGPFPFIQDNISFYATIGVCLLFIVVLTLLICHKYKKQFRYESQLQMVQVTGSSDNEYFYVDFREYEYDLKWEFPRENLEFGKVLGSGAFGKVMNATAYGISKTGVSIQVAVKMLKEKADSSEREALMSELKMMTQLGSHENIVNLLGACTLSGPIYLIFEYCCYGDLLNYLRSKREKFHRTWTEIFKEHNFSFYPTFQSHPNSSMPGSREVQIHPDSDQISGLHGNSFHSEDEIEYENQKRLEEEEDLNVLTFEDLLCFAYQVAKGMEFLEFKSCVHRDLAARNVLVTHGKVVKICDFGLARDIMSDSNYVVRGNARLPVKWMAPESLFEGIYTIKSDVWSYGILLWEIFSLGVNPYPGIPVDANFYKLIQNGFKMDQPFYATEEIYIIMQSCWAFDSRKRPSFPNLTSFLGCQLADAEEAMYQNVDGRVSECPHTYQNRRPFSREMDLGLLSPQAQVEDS
Serine/threonine-protein kinase PLK1 (Homo sapiens), sequence (P53350 whole entry): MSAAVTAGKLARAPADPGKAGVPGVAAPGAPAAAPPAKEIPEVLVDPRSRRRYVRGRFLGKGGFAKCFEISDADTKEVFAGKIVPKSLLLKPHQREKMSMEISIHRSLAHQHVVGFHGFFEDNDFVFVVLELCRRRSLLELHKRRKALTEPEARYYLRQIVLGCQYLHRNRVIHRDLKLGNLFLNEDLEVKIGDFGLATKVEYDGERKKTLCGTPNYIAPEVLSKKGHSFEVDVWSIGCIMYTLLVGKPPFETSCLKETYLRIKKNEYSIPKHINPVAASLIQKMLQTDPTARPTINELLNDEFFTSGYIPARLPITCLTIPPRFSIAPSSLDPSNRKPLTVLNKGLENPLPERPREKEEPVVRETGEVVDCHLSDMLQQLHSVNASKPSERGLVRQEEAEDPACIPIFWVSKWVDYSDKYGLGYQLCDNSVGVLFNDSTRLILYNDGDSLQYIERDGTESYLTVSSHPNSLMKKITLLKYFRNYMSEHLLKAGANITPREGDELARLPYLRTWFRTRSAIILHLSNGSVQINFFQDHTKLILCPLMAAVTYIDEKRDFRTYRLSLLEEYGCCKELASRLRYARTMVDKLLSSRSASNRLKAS
Fibroblast growth factor receptor 3, sequence (P22607 whole entry): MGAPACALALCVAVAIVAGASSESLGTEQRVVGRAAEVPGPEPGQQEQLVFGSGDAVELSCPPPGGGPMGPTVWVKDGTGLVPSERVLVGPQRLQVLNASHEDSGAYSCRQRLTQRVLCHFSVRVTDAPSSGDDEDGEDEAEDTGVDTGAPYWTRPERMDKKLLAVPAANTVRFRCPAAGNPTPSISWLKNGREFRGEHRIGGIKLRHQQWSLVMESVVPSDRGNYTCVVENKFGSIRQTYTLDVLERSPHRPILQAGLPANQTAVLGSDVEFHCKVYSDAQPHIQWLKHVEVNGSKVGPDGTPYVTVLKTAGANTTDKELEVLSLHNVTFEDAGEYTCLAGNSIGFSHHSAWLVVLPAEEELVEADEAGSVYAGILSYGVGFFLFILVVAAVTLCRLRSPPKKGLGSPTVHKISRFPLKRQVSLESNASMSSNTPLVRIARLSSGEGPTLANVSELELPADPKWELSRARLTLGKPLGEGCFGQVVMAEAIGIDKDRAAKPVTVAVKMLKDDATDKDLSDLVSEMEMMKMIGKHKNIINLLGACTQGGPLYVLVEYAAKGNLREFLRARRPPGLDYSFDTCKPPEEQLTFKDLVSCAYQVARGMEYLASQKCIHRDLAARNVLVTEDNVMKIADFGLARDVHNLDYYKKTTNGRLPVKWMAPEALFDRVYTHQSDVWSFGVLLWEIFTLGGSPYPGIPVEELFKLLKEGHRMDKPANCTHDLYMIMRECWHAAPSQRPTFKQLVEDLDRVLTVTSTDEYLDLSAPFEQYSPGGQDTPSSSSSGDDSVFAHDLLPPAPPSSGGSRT
Mitogen-activated protein kinase 14, sequence (Q16539 whole entry): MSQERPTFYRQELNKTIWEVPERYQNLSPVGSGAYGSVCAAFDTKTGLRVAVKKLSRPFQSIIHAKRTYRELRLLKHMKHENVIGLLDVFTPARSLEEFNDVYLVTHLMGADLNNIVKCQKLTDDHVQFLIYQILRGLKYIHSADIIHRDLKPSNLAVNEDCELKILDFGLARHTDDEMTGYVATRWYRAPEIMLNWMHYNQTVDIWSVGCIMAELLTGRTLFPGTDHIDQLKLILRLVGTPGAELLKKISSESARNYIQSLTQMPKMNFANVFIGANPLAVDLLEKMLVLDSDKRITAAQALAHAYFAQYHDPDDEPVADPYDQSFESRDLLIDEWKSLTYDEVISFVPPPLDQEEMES

| GI50 [2] [nM] | GI50 [4] [nM] | inhibition [6] | GI50 [7] [nM] | GI50 [8] [nM] | GI50 [9] [nM] | GI50 [10] [nM] | IC50 [13] [nM] | IC50 [14] [nM] | GI50 [15] [nM] | IC50 [16] [nM] | SMILES | GI50 [1] [nM] | GI50 [3] [nM] | GI50 [5] [nM] | GI50 [11] [nM] | GI50 [12] [nM] | GI50 [17] [nM] | Activity [19] | ΔTm [20] [°C] | other results |
| --- | --- | --- | --- | --- | --- | --- | --- | --- | --- | --- | --- | --- | --- | --- | --- | --- | --- | --- | --- | --- |
| 500 | 750 | Active | 750 | 500 | 500 | 350 | 470 | 250 | 750 | 100 | Cn1c(=O)c(S(=O)(=O)c2ccc(O)cc2)cc2cnc(Nc3ccc4[nH]ccc4c3)nc21 | 750 | 100 | 250 | 1000 | 200 | 250 | – | – | – |
| 500 | 2500 | Active | 500 | 500 | 400 | 350 | – | 150 | 750 | 600 | Cn1c(=O)c(S(=O)(=O)c2ccc(OC(=O)CCCCC3SCC4NC(=O)NC43)cc2)cc2cnc(Nc3ccc4[nH]ccc4c3)nc21 (stereo not given) | 400 | 100 | 500 | 1000 | 250 | 500 | – | – | – |
| – | – | – | – | – | – | – | – | – | – | – | CC[C@]1(O)C[C@H]2CN(CCc3c([nH]c4ccccc34)[C@@](C(=O)OC)(c3cc4c(cc3OC)N(C=O)[C@H]3[C@@](O)(C(=O)OC)[C@H](OC(C)=O)[C@]5(CC)C=CCN6CC[C@]43[C@@H]65)C2)C1 | – | – | – | – | – | – | – | – | inhibition [18]: Active |
| 300 | 200 | Active | 75 | 250 | 100 | 55 | 1070 | 300 | 100 | 200 | Cn1c(=O)c(S(=O)(=O)c2ccc(F)cc2)cc2cnc(Nc3ccc4[nH]ccc4c3)nc21 | 200 | 75 | 60 | 400 | 200 | 200 | Dose-dependent effect | – | – |
| – | – | – | – | – | – | – | – | – | – | – | CC[C@@H]1C(=O)N(C)c2cnc(Nc3ccc(C(=O)NC4CCN(C)CC4)cc3OC)nc2N1C1CCCC1 | – | – | – | – | – | – | – | 12.3 | – |

| SMILES | GI50 [2] [nM] | GI50 [4] [nM] | inhibition [6] | GI50 [7] [nM] | GI50 [8] [nM] | GI50 [9] [nM] | GI50 [10] [nM] | IC50 [13] [nM] | IC50 [14] [nM] | GI50 [15] [nM] | IC50 [16] [nM] | GI50 [1] [nM] | GI50 [3] [nM] | GI50 [5] [nM] | GI50 [11] [nM] | GI50 [12] [nM] | GI50 [17] [nM] | Activity [19] | ΔTm [20] [°C] | other results |
| --- | --- | --- | --- | --- | --- | --- | --- | --- | --- | --- | --- | --- | --- | --- | --- | --- | --- | --- | --- | --- |
| Cn1c(=O)c(S(=O)(=O)c2ccc(F)cc2F)cc2cnc(Nc3ccc4[nH]ccc4c3)nc21 | – | – | inactive | – | – | – | – | 310 | – | – | – | – | – | – | – | – | – | Dose-dependent effect | 4.1 | IC50 [21]: 630 nM; IC50 [22]: > 5 µM; IC50 [23]: > 5 µM; IC50 [24]: > 5 µM; IC50 [25]: > 5 µM; IC50 [26]: > 5 µM; IC50 [27]: > 5 µM; IC50 [28]: > 5 µM; IC50 [29]: 374 nM; ΔTm [30]: 0.2 °C; IC50 [31]: 1830 nM; IC50 [32]: > 5 µM; IC50 [33]: > 5 µM; IC50 [34]: > 10 µM; IC50 [35]: > 5 µM; Activity [36]: Non-toxic; IC50 [37]: 4.42 µM; IC50 [38]: > 10 µM |
